The chains are these.
B1: tRNA (parent)
chain: GUUCCGUUGGCGUAAUGGUAACGCGUCUCCCUCCUAAGGAGAAGACUGCGGGUUCGAGUCCCGUACGGAACG

Variants at the floor of the assay were thinned out.

In the data set the parent is B1. The experiment in a line: yeast fitness relative to wild type (ratio to wild type); higher = fitter; tRNA-Arg(CCU), competitive growth, 37 C, YPD. The essentials:
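Variants of the tRNA-Arg(CCU) gene, chemically synthesised with a 3% per-site mutation rate at 69 sites, were placed at the native genomic locus in Saccharomyces cerevisiae. The pooled strains were competed in YPD at 37°C for 24 hours in six parallel replicates. Gene amplicons from the start population and from each end population were read by 100-nucleotide paired-end sequencing. Darwinian fitness relative to wild type came from changes in genotype frequencies; genotypes needed ≥ 100 starting reads, and estimates < 0.5 were set to 0.5.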
With U7C A15G G51C A57U, the yeast fitness was not above 0.5.

As for U7A U8A G10C C27G C34G U35C C55U, the yeast fitness is not above 0.5.

As to U7C C31U U47C, the yeast fitness was not above 0.5.

For the variant U7C C22U C29G, the yeast fitness was not above 0.5.

On to U7C C11G U13G C30U A70C, for which the yeast fitness is not above 0.5.

Consider U7A G25A A65U, for which the yeast fitness came to 0.765.

For the variant U7A U13A A69C, the yeast fitness was not above 0.5.

Take U7A G39C: the yeast fitness was found to be 0.608.

As for U7A U13A G23A, the yeast fitness was not above 0.5.

For U7C A15C G38A A45G G52A C61G C66U, the yeast fitness was not above 0.5.

For U7C A14U C24G C30U A43G, the yeast fitness is not above 0.5.

For the variant U7A G18C C27G G38A, the yeast fitness is not above 0.5.

For U7C A65U A69U, the yeast fitness amounted to 0.801.

For the variant U7C A20U, the yeast fitness was 0.722.

Take U7C A20G: the yeast fitness came to 0.819.

As for U7C A14G C22G, the yeast fitness is not above 0.5.

U7C C11G C24U G48A C66U: the yeast fitness was not above 0.5.

As for U7C C24A C55A C62U A65C, the yeast fitness is not above 0.5.

As to U7A G41C U54A C62U A70U, the yeast fitness is not above 0.5.

For U7C A36U G50C C60A G63A, the yeast fitness was not above 0.5.

Take U7A U8C A36C G51C: the yeast fitness was not above 0.5.

Regarding U7C C27U C60A, the yeast fitness was not above 0.5.

Regarding U7A G18C U35C A70U, the yeast fitness was not above 0.5.

Consider U7C C11U A37C C60A, for which the yeast fitness is not above 0.5.

As for U7A G10C C22U C27G G67A, the yeast fitness is not above 0.5.

On to U7C C22U A43U, for which the yeast fitness was not above 0.5.

In the case of U7C C30A, the yeast fitness worked out at 0.794.

With U7C C30G, the yeast fitness was determined as 0.579.

As for U7C C29G G67C, the yeast fitness was determined as 0.651.

As for U7C C46G G50A C62G U64C, the yeast fitness worked out at 0.695.

For U7C C34A, the yeast fitness is 0.764.

U7A G12A A20G G23A U26G: the yeast fitness was not above 0.5.

Regarding U7C A37C A40C A45U A57C A70U, the yeast fitness was 0.555.

For U7C A15G A20U C24G U35C A36C C66U, the yeast fitness was not above 0.5.

Turning to U7A U16A, the yeast fitness turned out to be 0.743.

Turning to U7C A20G U32G, the yeast fitness is not above 0.5.

U7A U54A U59C U64C: the yeast fitness was not above 0.5.

With U7A G39C C55A, the yeast fitness was determined as 0.723.

As for U7C A20C C34A G63C, the yeast fitness is not above 0.5.

For the variant U7A U28A A69C, the yeast fitness is not above 0.5.

With U7C C27G C33G G44A, the yeast fitness was 0.75.

Consider U7A G17C C24G C29A G48C, for which the yeast fitness is not above 0.5.

As to U7A G12C C27G C31A C46A G56C, the yeast fitness worked out at 0.587.

Consider U7C A15G A20U C24G U35C A36C C61A, for which the yeast fitness was not above 0.5.

Consider U7C C27A G51C C60U A69C, for which the yeast fitness is not above 0.5.

With U7C A45U U54C, the yeast fitness is 0.557.

In the case of U7C C11G G18A G44U A65C, the yeast fitness is not above 0.5.

U7C C11U U32C G39C G67C: the yeast fitness was not above 0.5.

As for U7A G10C G17A C22U C27G, the yeast fitness is not above 0.5.

In the case of U7A G18A C33A G38C, the yeast fitness was not above 0.5.

In the case of U7C C46U A69U, the yeast fitness came to 0.842.

With U7C C11U G39C A45U, the yeast fitness was not above 0.5.

U7C A21C C34U C49U A69U: the yeast fitness was not above 0.5.

As for U7C A43G A65C, the yeast fitness was 0.591.

In the case of U7C G9A G23C A45C, the yeast fitness is not above 0.5.

For U7C C30A U54A A57C, the yeast fitness was not above 0.5.

As for U7A G23A C29A C61U, the yeast fitness amounted to 0.573.

U7C C27A A69U: the yeast fitness is not above 0.5.

In the case of U7C A21C, the yeast fitness came to 0.606.

U7C A21U: the yeast fitness was 0.769.

For U7A G12C C34U, the yeast fitness is not above 0.5.

U7A U32C A65G: the yeast fitness was found to be 0.558.

For U7C A21U C22A, the yeast fitness is not above 0.5.

Regarding U7A G23C C33G A42G C46U U64C, the yeast fitness was not above 0.5.

U7C C55U: the yeast fitness is 0.847.

On to U7A U8G G51A A69C, for which the yeast fitness is not above 0.5.

For U7A U32G U35A, the yeast fitness is not above 0.5.

With U7C C24U C31A A42G U54A C55G, the yeast fitness was not above 0.5.

Turning to U7C, the yeast fitness was 1.01.

With U7C C24A G68A, the yeast fitness was not above 0.5.

For U7C A21G C49U, the yeast fitness was determined as 0.722.

For the variant U7A U19G C60G, the yeast fitness is not above 0.5.

In the case of U7C A15G G18C C49U, the yeast fitness is not above 0.5.

In the case of U7A U16A C29U C60U C66G G68A, the yeast fitness is not above 0.5.

On to U7C A36C A57U C61A C66A, for which the yeast fitness was not above 0.5.

With U7C A36C A57U C61A C66G, the yeast fitness is 0.537.

Turning to U7A U32C C33G, the yeast fitness was not above 0.5.

Regarding U7C A69U, the yeast fitness was determined as 0.913.

On to U7A G68C, for which the yeast fitness amounted to 0.811.

On to U7C C61U U64A A69G, for which the yeast fitness was 0.535.

In the case of U7C G9C, the yeast fitness amounted to 0.729.

For the variant U7C C11U C22A C29G C33U, the yeast fitness was not above 0.5.

Turning to U7C A42C U53A, the yeast fitness is not above 0.5.

As for U7C A42C G58A, the yeast fitness was not above 0.5.

As for U7A G18A U19G C62A, the yeast fitness came out at 0.633.

On to U7A G38A A43U, for which the yeast fitness is 0.53.

Turning to U7A G10C G52A U54C C60G, the yeast fitness worked out at 0.518.

As for U7C C24G A45G, the yeast fitness is not above 0.5.

Turning to U7C C24U A70G, the yeast fitness was 0.666.

U7A U19A A20C A40G A69U: the yeast fitness came to 0.503.

With U7A G10C U26C C27G U32A, the yeast fitness is not above 0.5.

With U7C G10A C34A G63A, the yeast fitness worked out at 0.555.

On to U7C A36G A43U, for which the yeast fitness turned out to be 0.535.

With U7A G51C, the yeast fitness amounted to 0.553.

With U7A G51A, the yeast fitness was found to be 0.652.

In the case of U7C C61G C62U, the yeast fitness is not above 0.5.

For U7C A21G C29A G48C, the yeast fitness stood at 0.555.

Consider U7C A14C A21C C46A, for which the yeast fitness was not above 0.5.

With U7C C33U A65U, the yeast fitness was not above 0.5.

As to U7C C22A C31U A57C G58A A69G, the yeast fitness was not above 0.5.

For U7A U8A G67C, the yeast fitness was not above 0.5.

Regarding U7A G17A G23A A45C U47A G50A, the yeast fitness was not above 0.5.

As for U7A U8G C30G G63A, the yeast fitness is not above 0.5.

On to U7A G50C U53C C55U, for which the yeast fitness is not above 0.5.

For the variant U7C C22G, the yeast fitness stood at 0.842.

For the variant U7C C46A U64C, the yeast fitness was 0.545.

Consider U7C G10A G41C U64G A65C, for which the yeast fitness is not above 0.5.

With U7A G23C C31G C33U A42G G52C G58C, the yeast fitness was not above 0.5.

With U7A G23C C49G, the yeast fitness came to 0.566.

U7A U8C C61U: the yeast fitness is 0.604.

As for U7A G10C C27G U32A G56C, the yeast fitness is not above 0.5.

Consider U7C A14C A70C, for which the yeast fitness amounted to 0.594.

With U7A U8G A14G A36U A43U, the yeast fitness is not above 0.5.

In the case of U7C C22U U53A, the yeast fitness was determined as 0.71.

Regarding U7C A65U, the yeast fitness was determined as 0.849.

On to U7A U13G G41A, for which the yeast fitness was not above 0.5.

For U7C C30G U32C A40C C62U G67A, the yeast fitness is not above 0.5.

As for U7A G18C A70U, the yeast fitness is 0.662.

In the case of U7A U19A U32C, the yeast fitness was determined as 0.829.

Take U7C A43C C55U: the yeast fitness came to 0.543.

Take U7A G44C A45U: the yeast fitness worked out at 0.503.

Consider U7C C29G A40U, for which the yeast fitness was 0.665.

In the case of U7C C24A G67A, the yeast fitness is not above 0.5.

As to U7C C29G U47C U53G, the yeast fitness was not above 0.5.

As to U7C C62U A65U, the yeast fitness is 0.542.

Regarding U7C A43C A57G U59C A70G, the yeast fitness was not above 0.5.

With U7C C24A C29G, the yeast fitness turned out to be 0.594.

In the case of U7C A15G G17A, the yeast fitness was not above 0.5.

As for U7C C33U G58A C66A, the yeast fitness was not above 0.5.

Regarding U7C C31U C46U, the yeast fitness was 0.532.

In the case of U7C A37U G39C A43U C55G, the yeast fitness was not above 0.5.

Regarding U7C C30U G39C, the yeast fitness is not above 0.5.

Consider U7A G23A A43U, for which the yeast fitness is not above 0.5.

As to U7C A15G, the yeast fitness is 0.793.

As to U7A U13A C46G C66U, the yeast fitness was not above 0.5.

Consider U7A G10C C30G C34U, for which the yeast fitness was not above 0.5.

U7A U8G C34A G58C C62A A69C: the yeast fitness is not above 0.5.

Regarding U7C C27U G48A C55A G63A, the yeast fitness is not above 0.5.

Regarding U7A U19G U26C C29G, the yeast fitness is not above 0.5.

Consider U7C C30G G39A G41U G51C G52A, for which the yeast fitness was not above 0.5.

With U7C C22G C24A G25C, the yeast fitness is not above 0.5.

U7C C29A U32C C60A: the yeast fitness was not above 0.5.

U7A U28C: the yeast fitness came to 0.711.

For the variant U7A U28A, the yeast fitness worked out at 0.605.

With U7C C49U U54C, the yeast fitness was 0.508.

Regarding U7C A14G G17A, the yeast fitness is 0.531.

On to U7A G23A C29A, for which the yeast fitness was 0.531.

Consider U7C A40U A42U U54A U64G, for which the yeast fitness was not above 0.5.

Take U7C A15C G38A A45G G52A C61G: the yeast fitness turned out to be 0.558.

As to U7A U8G C30G, the yeast fitness was not above 0.5.

U7C C30U C34A: the yeast fitness was not above 0.5.

As to U7C C31U, the yeast fitness came to 0.954.

In the case of U7C C31G, the yeast fitness was 0.81.

As to U7A U26C A69U, the yeast fitness is 0.574.

With U7A G38A, the yeast fitness stood at 0.695.

As for U7C C31G C34U A57U, the yeast fitness was not above 0.5.

In the case of U7C A14C G51A, the yeast fitness was not above 0.5.

With U7C C27G A69U, the yeast fitness worked out at 0.632.

As for U7C C49G A69C, the yeast fitness worked out at 0.58.

Turning to U7C C31U A70U, the yeast fitness is 0.658.

Regarding U7C A14C, the yeast fitness worked out at 0.679.

Consider U7C A14G, for which the yeast fitness is 0.86.

In the case of U7A U8A G10C C27G C34G, the yeast fitness came to 0.564.

On to U7A G39A C49A, for which the yeast fitness is not above 0.5.

Regarding U7A U47C A69C, the yeast fitness is 0.601.

Regarding U7A G12C U54G, the yeast fitness was 0.673.

In the case of U7C G9A A14C C33G G50C C60G U64A, the yeast fitness worked out at 0.618.
